What was measured:
Rattus norvegicus [1] = test: Antiinflammatory activity in albino rat assessed as inhibition of carrageenan-induced paw edema at 0.28 mmol/kg, po administered 30 mins before carrageenan challenge measured after 1 hr relative to control; type: functional
Procedure, shortened: (§1)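 Male albino rats, n = 4 per group. Dosed orally as a suspension in 0.5% w/v CMC in water; controls received CMC alone. 0.1 mL of freshly prepared 1% carrageenan in saline was injected subplantar into the right hind paw 30 min after dosing, with saline in the left paw. Right paw thickness was read by Vernier caliper before and at 1–5 h. Result is % decrease in edema vs control, mean ± S.E.M.; one-way ANOVA.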

Rattus norvegicus [2] = test: Antiinflammatory activity in albino rat assessed as inhibition of carrageenan-induced paw edema at 0.28 mmol/kg, po administered 30 mins before carrageenan challenge measured after 2 hrs relative to control; type: functional; procedure, shortened: as §1
Rattus norvegicus [3] = test: Antiinflammatory activity in albino rat assessed as inhibition of carrageenan-induced paw edema at 0.28 mmol/kg, po administered 30 mins before carrageenan challenge measured after 3 hrs relative to control; type: functional; procedure, shortened: as §1
Rattus norvegicus [4] = test: Antiinflammatory activity in albino rat assessed as inhibition of carrageenan-induced paw edema at 0.28 mmol/kg, po administered 30 mins before carrageenan challenge measured after 4 hrs relative to control; type: functional; procedure, shortened: as §1
Rattus norvegicus [5] = test: Antiinflammatory activity in albino rat assessed as inhibition of carrageenan-induced paw edema at 0.28 mmol/kg, po administered 30 mins before carrageenan challenge measured after 5 hrs relative to control; type: functional; procedure, shortened: as §1
Rattus norvegicus [6] = test: Ulcerogenic effect in albino rat assessed as ulcer index at 0.28 mmol/kg, po; type: toxicity, organism-based; conditions: in vivo
Procedure, shortened: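 Rat gastric ulcers were graded by area: level I <1 mm², level II 1–3 mm², level III >3 mm². Ulcer index = 1×(level I count) + 2×(level II) + 3×(level III). Reported as mean ± S.E.M., n = 4.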

Rattus norvegicus [7] = test: Antiinflammatory activity in albino rat assessed as inhibition of carrageenan-induced paw edema at 0.28 mmol/kg, po administered 30 mins before carrageenan challenge measured after 3 hrs relative to indomethacin; type: functional; conditions: read-out: INH
Procedure, shortened: (§2)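 Calculated from the 3 h % edema inhibition in carrageenan paw edema (male albino rats, oral dosing in 0.5% CMC 30 min before 1% carrageenan subplantar injection). Expressed as % of the inhibition given by the reference drug in the same assay.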

Rattus norvegicus [8] = test: Antiinflammatory activity in albino rat assessed as inhibition of carrageenan-induced paw edema at 0.28 mmol/kg, po administered 30 mins before carrageenan challenge measured after 3 hrs relative to celecoxib; type: functional; conditions: read-out: INH; procedure, shortened: as §2
[9] = molecular target: T1, Prostaglandin G/H synthase 1 (Ovis aries, UniProt P05979); test: Inhibition of ovine COX1 assessed as prostaglandin F2alpha level
T1 sequence (P05979 whole entry): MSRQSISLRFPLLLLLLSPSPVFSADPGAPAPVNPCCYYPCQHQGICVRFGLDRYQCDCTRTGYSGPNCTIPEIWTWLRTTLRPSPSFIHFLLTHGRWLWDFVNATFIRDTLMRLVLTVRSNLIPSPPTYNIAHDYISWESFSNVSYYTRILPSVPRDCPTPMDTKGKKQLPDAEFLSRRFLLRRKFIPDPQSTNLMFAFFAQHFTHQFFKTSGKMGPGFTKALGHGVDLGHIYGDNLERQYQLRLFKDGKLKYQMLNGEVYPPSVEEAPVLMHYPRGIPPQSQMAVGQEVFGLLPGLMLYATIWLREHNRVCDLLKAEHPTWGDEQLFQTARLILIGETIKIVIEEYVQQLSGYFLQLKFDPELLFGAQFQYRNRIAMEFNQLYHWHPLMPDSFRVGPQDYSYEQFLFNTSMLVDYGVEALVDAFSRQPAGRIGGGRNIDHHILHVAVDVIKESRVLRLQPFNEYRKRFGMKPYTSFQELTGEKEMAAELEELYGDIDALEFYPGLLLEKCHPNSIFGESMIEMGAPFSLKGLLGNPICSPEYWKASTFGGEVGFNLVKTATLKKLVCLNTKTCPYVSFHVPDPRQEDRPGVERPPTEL

[10] = molecular target: T2, Prostaglandin G/H synthase 2 (Homo sapiens, UniProt P35354); test: Inhibition of human recombinant COX2 assessed as prostaglandin F2alpha level
T2 sequence (P35354 whole entry): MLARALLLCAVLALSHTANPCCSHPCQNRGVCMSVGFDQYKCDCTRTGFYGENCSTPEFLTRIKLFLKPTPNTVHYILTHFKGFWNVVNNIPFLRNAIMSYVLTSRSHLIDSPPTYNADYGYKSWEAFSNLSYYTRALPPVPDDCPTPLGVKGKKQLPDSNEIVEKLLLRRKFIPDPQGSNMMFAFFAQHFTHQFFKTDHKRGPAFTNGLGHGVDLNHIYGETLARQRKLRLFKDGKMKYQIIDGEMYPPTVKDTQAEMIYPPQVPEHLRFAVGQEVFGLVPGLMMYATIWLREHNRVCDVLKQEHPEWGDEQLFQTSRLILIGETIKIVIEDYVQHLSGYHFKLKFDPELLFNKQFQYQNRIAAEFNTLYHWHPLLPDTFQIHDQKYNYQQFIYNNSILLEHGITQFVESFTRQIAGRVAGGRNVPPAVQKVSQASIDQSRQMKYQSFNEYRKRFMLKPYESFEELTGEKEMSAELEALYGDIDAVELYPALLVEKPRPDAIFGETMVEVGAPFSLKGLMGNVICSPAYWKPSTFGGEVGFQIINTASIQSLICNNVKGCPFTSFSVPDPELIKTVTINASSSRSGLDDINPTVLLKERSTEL

[11] = Selectivity ratio IC50 for ovine COX1 to IC50 for human recombinant COX2

Compound | inhibition in vivo at 280 µmol/kg (Rattus norvegicus [1]) [%] | inhibition in vivo at 280 µmol/kg (Rattus norvegicus [2]) [%] | inhibition in vivo at 280 µmol/kg (Rattus norvegicus [3]) [%] | inhibition in vivo at 280 µmol/kg (Rattus norvegicus [4]) [%] | inhibition in vivo at 280 µmol/kg (Rattus norvegicus [5]) [%] | UI (Rattus norvegicus [6]) | paw edema inhibition relative to indomethacin at 280 µmol/kg (Rattus norvegicus [7]) [%] | paw edema inhibition relative to celecoxib at 280 µmol/kg (Rattus norvegicus [8]) [%] | IC50 [9] [µM] | IC50 [10] [µM] | Ratio IC50 [11]
COc1ccc(-n2nc(C(=O)Nc3ccccc3OC)nc2-c2cc(OC)c(OC)c(OC)c2)cc1 | 52 | 57 | 30 | 24 | 10 | 5 | 38 | 44 |  |  | 
CNC(=O)c1nc(-c2cc(OC)c(OC)c(OC)c2)n(-c2ccc(OC)cc2)n1 | 56 | 74 | 74 | 65 | 50 | 7.5 | 95 | 109 | 45.9 | 68.2 | 0.67
CCNC(=O)c1nc(-c2cc(OC)c(OC)c(OC)c2)n(-c2ccc(OC)cc2)n1 | 60 | 68 | 69 | 58 | 52 | 9 | 88 | 101 |  |  | 
COc1ccc(-n2nc(C(=O)Nc3ccc(Br)cc3)nc2-c2cc(OC)c(OC)c(OC)c2)cc1 | 40 | 50 | 66 | 59 | 57 | 1.8 | 85 | 97 | > 100 | > 100 | 
COc1ccc(-n2nc(C(=O)Nc3ccc(C)cc3)nc2-c2cc(OC)c(OC)c(OC)c2)cc1 | 38 | 60 | 60 | 58 | 42 | 5.5 | 77 | 88 |  |  | 
COc1ccc(-n2nc(C(=O)Nc3ccccc3)nc2-c2cc(OC)c(OC)c(OC)c2)cc1 | 45 | 51 | 54 | 50 | 46 | 4 | 69 | 79 |  |  | 
COc1ccc(-n2nc(C(=O)Nc3ccc(Cl)cc3)nc2-c2cc(OC)c(OC)c(OC)c2)cc1 | 55 | 70 | 78 | 75 | 70 | 5 | 100 | 115 | > 100 | > 100 | 
COc1ccc(-n2nc(C(=O)Nc3ccc(O)cc3)nc2-c2cc(OC)c(OC)c(OC)c2)cc1 | 36 | 35 | 50 | 37 | 27 | 1 | 64 | 74 |  |  | 
COc1ccc(-n2nc(C(=O)Nc3ccc(C(=O)O)cc3)nc2-c2cc(OC)c(OC)c(OC)c2)cc1 | 50 | 57 | 74 | 69 | 60 | 12 | 95 | 109 |  |  | 
Cc1ccc(-c2cc(C(F)(F)F)nn2-c2ccc(S(N)(=O)=O)cc2)cc1 [CELECOXIB] | 42 | 48 | 68 | 57 | 51 | 0.5 |  |  |  |  | 
COc1ccc(NC(=O)c2nc(-c3cc(OC)c(OC)c(OC)c3)n(-c3ccc(OC)cc3)n2)cc1 | 39 | 45 | 67 | 63 | 51 | 4.5 | 86 | 99 |  |  | 
COc1ccc(-n2nc(C(=O)NN)nc2-c2cc(OC)c(OC)c(OC)c2)cc1 | 36 | 47 | 57 | 54 | 56 | 2 | 73 | 84 | 39.8 | 46.3 | 0.86
COc1ccc(-n2nc(C(=O)Nc3cccc(C(F)(F)F)c3)nc2-c2cc(OC)c(OC)c(OC)c2)cc1 | 48 | 55 | 65 | 56 | 50 | 5 | 83 | 96 |  |  | 
COc1ccc(-n2nc(C(=O)Nc3ccc(OC)c(OC)c3)nc2-c2cc(OC)c(OC)c(OC)c2)cc1 | 57 | 68 | 78 | 70 | 61 | 7 | 100 | 115 | > 100 | > 100 | 
COc1ccc(-n2nc(C(N)=O)nc2-c2cc(OC)c(OC)c(OC)c2)cc1 | 40 | 59 | 72 | 71 | 64 | 9 | 92 | 106 |  |  | 
